Assay results gathered from unrelated publications.
Each line is one published result; the experiments were not run side by side.
KIT D816H: Mast/stem cell growth factor receptor Kit (KIT, Homo sapiens, UniProt P10721, D816H)
KIT V559D: Mast/stem cell growth factor receptor Kit (KIT, Homo sapiens, UniProt P10721, V559D)
KIT A829P: Mast/stem cell growth factor receptor Kit (KIT, Homo sapiens, UniProt P10721, A829P)
KIT: Mast/stem cell growth factor receptor Kit (KIT, Homo sapiens, UniProt P10721)
KIT D816V: Mast/stem cell growth factor receptor Kit (KIT, Homo sapiens, UniProt P10721, D816V)
KIT V559D/V654A: Mast/stem cell growth factor receptor Kit (KIT, Homo sapiens, UniProt P10721, V559D/V654A)

With `CN(C)c1nccc(-c2cnn3ncccc23)n1` the remaining binding was 60% (KIT D816H; binding; 1 µM).
`C[C@@]1(Cc2ccc(C#N)cc2)C(=O)N(c2cc(Cl)cc(Cl)c2)c2ncc(C(=O)NC3(c4nc(C5CCC5)no4)CC3)n21` gave a remaining binding of 99% (KIT V559D; cell-free assay, competition with immobilised ligand; 1 µM).
With `Nc1ncc2c(n1)-c1c([nH]c3ccc(C#CC4CC4)cc13)CCCC2` the remaining binding was 100% (KIT V559D; binding, competition with immobilised ligand; 1 µM).
For `CN1CCN(c2ccc(Nc3nccc(-c4cccc([N+](=O)[O-])c4)n3)cc2C(F)(F)F)CC1`, the remaining binding was 0.15% (Mast/stem cell growth factor receptor Kit (KIT, Homo sapiens, UniProt P10721, T670I/V559D); binding; 10 µM).
`N[C@@H]1CCN(c2nccc(-c3cnn4ncccc34)n2)C1` has a remaining binding of 100% (KIT A829P; binding; 1 µM).
With `CCOCCn1cc(C(=O)Nc2ccc(-n3nc(-c4cccnc4)cc3C(F)(F)F)cn2)ccc1=O` the remaining binding was 100% (KIT; cell-free assay, competition with immobilised ligand; 1 µM).
`CN(C)c1nccc(-c2cnc3ncccn23)n1` gave a remaining binding of 76% (Mast/stem cell growth factor receptor Kit, autoinhibited (KIT, Homo sapiens, UniProt P10721); binding; 1 µM).
`O=C(NCCCN1CCOCC1)c1ccc(Nc2nccc(-c3cc4ccccc4s3)n2)cc1` has a remaining binding of 8.7% (Mast/stem cell growth factor receptor Kit (KIT, Homo sapiens, UniProt P10721, L576P); binding, competition with immobilised ligand; 1 µM).
`C[C@H]1CCN(c2nccc(-c3cnn4ncccc34)n2)C1` gave a remaining binding of 83% (KIT A829P; binding; 1 µM).
The remaining binding of `O=C(c1ccc(Nc2ncc(Cl)c(-c3ccc(Cl)s3)n2)cc1)N1CCC(N2CCCC2)CC1` is reported as 17% (KIT D816V; binding, competition with immobilised ligand; 1 µM).
`O=C(NCC1CCOCC1)c1n[nH]cc1NC(=O)c1c(F)cccc1F` has a remaining binding of 100% (KIT V559D; binding, competition with immobilised ligand; 1 µM).
With `CC1CCCN1c1nccc(-c2cnn3ncccc23)n1` (stereo not drawn) the remaining binding was 100% (KIT; binding; 1 µM).
`O=C(N1CCS(=O)(=O)CC1)N1C[C@H](c2ccc(OC(F)(F)F)cc2)C[C@H](c2nc(C3CC3)no2)C1` gave a remaining binding of 100% (KIT A829P; cell-free assay, competition with immobilised ligand; 1 µM).
With `COc1ncc2cc3ccccc3nc2c1C#N` the remaining binding was 94% (KIT V559D; cell-free assay, competition with immobilised ligand; 5 µM).
`Cc1cnc(Nc2ccc(C(=O)N3CCC(N4CCCC4)CC3)cc2)nc1-c1cc2ccccc2s1` has a remaining binding of 5.2% (KIT D816V; binding, competition with immobilised ligand; 1 µM).
For `O=C(Nc1c[nH]nc1C(=O)NC1CCNCC1)c1cc(F)cc(F)c1`, the remaining binding was 100% (KIT V559D/V654A; binding, competition with immobilised ligand; 1 µM).
With `N#CC1(c2ccccn2)CCN(Cc2cc(C(=O)N3CCCC3)c(=O)n3ccccc23)CC1` the remaining binding was 50% (KIT A829P; cell-free assay, competition with immobilised ligand; 1 µM).
`C=CC(=O)N1CCC(C(=O)NCC(=O)N2CCN(c3nc(-c4cnc(N)nc4C(F)F)nc(N4CCOCC4)n3)CC2)CC1` gave a remaining binding of 93% (KIT; binding, competition with immobilised ligand; 1 µM).
For `O=C(O)c1cc(-c2ccc(C3CCNCC3)cc2)c2ccc(-c3ccc(C(F)(F)F)cc3)cc2c1`, the remaining binding was 100% (KIT A829P; cell-free assay, competition with immobilised ligand; 1 µM).
With `CN(CCCC(F)(F)F)c1nccc(-c2cnn3ncccc23)n1` the remaining binding was 77% (KIT D816H; binding; 1 µM).
The remaining binding of `Nc1cnc(N2CCc3cc(S(=O)(=O)Nc4c(F)cc(Cl)cc4F)cc(N4CCCC4=O)c32)nc1` is reported as 100% (KIT D816H; cell-free assay, competition with immobilised ligand; 1 µM).
`C[C@@H](c1ccc(-n2cnc3c(N)ncnc32)cc1)N1CCc2nn(C)c(Cc3ccccc3)c2C1=O` has a remaining binding of 64% (KIT D816H; binding, competition with immobilised ligand; 0.1 µM).
For `O=C(NC[C@@H]1[C@H]2CN(C(=O)OCc3cc(C(F)(F)F)cc(C(F)(F)F)c3)C[C@@H]12)c1ccc2[nH]nnc2c1`, the remaining binding was 100% (KIT D816H; cell-free assay, competition with immobilised ligand; 1 µM).
`COc1cnc(Nc2cccc(S(N)(=O)=O)c2)nc1N1CCN(c2ccccc2)C(=O)C1` gave a remaining binding of 97% (KIT V559D/V654A; binding, competition with immobilised ligand; 1 µM).
